Assay outcomes (PubChem BioAssay)
PostGolgi yeast – growth inhibition of a yeast mutant, post-Golgi transport screen | post-Golgi transport phenotypic cell assay | inhibition, % at 10 µM | hit rate 0.9% among 98,000 | AID 739;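 further: yeast cells grown in 1536-well plates; yeast grown about 18 h at 30C before absorbance read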
E coli WT exp – blocks growth of wild type E. coli BW25113. AID 710. growth inhibition, % at 100 µM. hit rate 0.15% among 98,000. OD600 absorbance;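 active means growth inhibition above about 50% at one test dose, limit read from the data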;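 further: growth measured after 20 h incubation at 37 °C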
PLAP act – activators of human placental alkaline phosphatase; P05187; purified PLAP enzyme, luminescent substrate read-out; active compounds read high; activation fold at 20 µM; hit rate 1.2% among 96,000; AID 696; in the data active means activation fold above about 2
Target sequence (P05187 whole entry, looked up): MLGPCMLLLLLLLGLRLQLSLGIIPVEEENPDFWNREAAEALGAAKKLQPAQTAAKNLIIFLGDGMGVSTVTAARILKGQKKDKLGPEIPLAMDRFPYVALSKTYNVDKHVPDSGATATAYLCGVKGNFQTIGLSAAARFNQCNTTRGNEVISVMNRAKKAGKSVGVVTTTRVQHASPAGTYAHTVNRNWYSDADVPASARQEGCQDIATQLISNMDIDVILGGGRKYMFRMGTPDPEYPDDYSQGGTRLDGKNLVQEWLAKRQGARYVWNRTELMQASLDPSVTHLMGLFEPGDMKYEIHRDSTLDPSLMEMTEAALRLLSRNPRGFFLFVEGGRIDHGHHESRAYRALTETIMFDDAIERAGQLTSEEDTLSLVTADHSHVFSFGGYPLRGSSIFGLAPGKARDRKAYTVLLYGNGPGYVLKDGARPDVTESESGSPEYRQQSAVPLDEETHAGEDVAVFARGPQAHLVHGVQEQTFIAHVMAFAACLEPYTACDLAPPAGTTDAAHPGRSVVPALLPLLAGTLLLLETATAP
tolC growth inh – blocks growth of E. coli BW25113 tolC mutant | OD615 | growth inhibition, % at 10 µM (by protocol) | hit rate 2.2% among 65,000;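 active means growth inhibition at or above a cutoff equal to the mean over every tested compound plus 3 SD, cut at about 60% in these data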;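 further: growth measured after 20 h incubation at 37 °C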
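Test system: E. coli BW25113 ΔtolC::kan bacteria; incubation: 37 °C, 20 h exposure; medium: LB broth supplemented with 50 µg/mL kanamycin; read-out basis: percent growth inhibition; signal: A615 absorbance measurement; compound: 10 µM final, single dose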
PostGolgi ctrl – growth of the yeast control strain, post-Golgi counter-screen; efflux-deficient yeast background strain, growth absorbance A615, 16 h; inhibition, % at 10 µM; hit rate 5% among 98,000; AID 738
HePTP inh – inhibitors of human HePTP phosphatase | P35236 | inhibition, % at 20 µM | recombinant HePTP phosphatase activity, OD absorbance | hit rate 0.64% among 110,000; in the data active means inhibition above about 50%;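 further: plate controls were vehicle for no effect and reference inhibitor for full effect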
An asterisk follows results filed as active. In the library only some 5.4% were active in any assay of this set; here they are far more common. Unless noted, no stated cut-off is given here; in the data, active means inhibition above about 30%; inactive means the rest.

For CCCCOc1ccc(NC2=NC3(CCCCC3)N=C(N)N2)cc1 the results were PostGolgi yeast -2.9, E coli WT exp 59.0*, tolC growth inh 98.9*, PostGolgi ctrl 29.8 and HePTP inh -4.4.
`NS(=O)(=O)c1cccnc1Nc1c(Cl)cccc1Cl` gave PostGolgi yeast -6.7, E coli WT exp -1.0, PLAP act 1.2 and PostGolgi ctrl 31.9*.
For O=C(c1c(Cl)cccc1Cl)N1CCN(c2cccc(Cl)c2)CC1 the results were HePTP inh -10.2.
`Cc1ccc2c(c1)c1c(n2CCC(N)=O)C(=O)CCC1` gave HePTP inh 10.4.
Screening O=C(/C=C/c1ccc(Cl)cc1)c1cccnc1 returned PostGolgi yeast 38.6*, E coli WT exp 20.0, PLAP act 0.8 and PostGolgi ctrl 15.5.
O=C(Nc1cccc2cccnc12)c1ccc(Br)o1 was read as PostGolgi yeast 16.5, E coli WT exp 7.0, PLAP act 1.1, tolC growth inh 92.5*, PostGolgi ctrl 15.9 and HePTP inh 20.4.
Screening C=CCSc1nc(O)c(CC)c(=O)n1C(C)CC (stereo not given) returned PostGolgi yeast -2.3, E coli WT exp 1.0, PLAP act 1.2, tolC growth inh 24.1, PostGolgi ctrl 7.2 and HePTP inh 7.8.
Screening CCCOc1ccc(C2C(C(=O)OC)=CN(CCOC)C=C2C(=O)OC)cc1 returned PostGolgi yeast -0.3, E coli WT exp 6.0, PLAP act 2.1*, tolC growth inh 13.0, PostGolgi ctrl 14.3 and HePTP inh 3.7.
Cn1c2ccccc2c2cc(C(=O)NNS(=O)(=O)c3ccc(F)cc3)sc21 was read as PostGolgi yeast 14.9, E coli WT exp -3.0, PLAP act 1.3 and PostGolgi ctrl 55.2*.
`O=C(O)CSc1nnc(-c2ccccc2)o1` gave PostGolgi yeast 2.8, E coli WT exp -10.0, PLAP act 0.9, tolC growth inh -19.6, PostGolgi ctrl 2.8 and HePTP inh 3.4.
Screening CCOc1ccc(NC(=O)C/C(N)=N/O)cc1 returned PostGolgi yeast 35.2*, E coli WT exp 8.0, PLAP act 1.1, tolC growth inh -14.6, PostGolgi ctrl -4.0 and HePTP inh 4.8.
For CCC(=O)c1ccc(N2CCN(C(=O)COc3ccc(F)cc3)CC2)c(F)c1 the results were PostGolgi yeast -10.2, E coli WT exp -3.0, PLAP act 1.1, tolC growth inh 28.8, PostGolgi ctrl 31.2* and HePTP inh -7.4.
Screening CN(C)CCCNC(=O)c1c(Cl)cccc1Cl returned HePTP inh -5.5.
`COc1ccc(CNc2ccc(Br)cc2C(=O)O)c(OC)c1` gave HePTP inh 77.4*.
Screening CCOC(=O)c1c(C)[nH]c(C(=O)OCC(=O)N2CCN(S(=O)(=O)c3ccccc3)CC2)c1C returned PostGolgi yeast -6.5, E coli WT exp -9.0, PLAP act 1.3, tolC growth inh -5.9, PostGolgi ctrl 2.5 and HePTP inh -0.3.
`Cc1cc(C)nc(Nc2ncc(O)n2-c2ccc(C)c(Cl)c2)n1` gave PostGolgi yeast 5.3, E coli WT exp -11.0, PLAP act 1.9, tolC growth inh -4.5, PostGolgi ctrl 6.5 and HePTP inh 2.2.
Screening COc1cnc(-c2ccccn2)nc1Oc1ccc(Cl)c2ccccc12 returned PostGolgi yeast 24.2, E coli WT exp -1.0, PLAP act 1.3 and PostGolgi ctrl 62.8*.
`Cc1cc(C)nc(Nc2ncc(O)n2-c2ccc(C)c(C)c2)n1` gave PostGolgi yeast 6.7, E coli WT exp 8.0, PLAP act 2.6* and PostGolgi ctrl -1.0.
Screening CCCN(CCC)S(=O)(=O)c1ccc(C(=O)Nc2nnc(-c3cc(OC)cc(OC)c3)o2)cc1 returned PostGolgi yeast -3.7, E coli WT exp -6.0, PLAP act 2*, tolC growth inh 97.8*, PostGolgi ctrl 0.6 and HePTP inh 12.5.
Screening CCOc1ccc2cc(S(=O)(=O)N3CCCCC3C)ccc2c1 (stereo not given) returned HePTP inh -10.1.
`COCCn1c(C2CCCCC2)nc2sc3ccccc3c(=O)c2c1=O` gave PostGolgi yeast 38.8*, E coli WT exp -7.0, PLAP act 1.4, tolC growth inh 19.4, PostGolgi ctrl 84.8* and HePTP inh -2.0.
For Cc1cc2nc(C3CCN(Cc4nnnn4Cc4ccccc4)CC3)[nH]c2cc1C the results were PostGolgi yeast 7.0, E coli WT exp -7.0, PLAP act 2.4* and PostGolgi ctrl 10.3.
For Cc1ccc(-c2cc(C(=O)Nc3cc(C)on3)c3ccccc3n2)c(C)c1 the results were PostGolgi yeast -0.3, E coli WT exp -5.0, PLAP act 0.9, tolC growth inh 45.8, PostGolgi ctrl 37.0* and HePTP inh 14.8.
`NC(=O)/C(=C\c1ccc(Cl)cc1)NC(=O)c1ccco1` gave HePTP inh -2.8.
CCCCNc1c2c(nc3c(-c4ccccc4)c(C)nn13)CCC2 was read as PostGolgi yeast 4.0, E coli WT exp -13.0, PLAP act 1.1 and PostGolgi ctrl 16.1.
O=C1N=C(N=Nc2c(O)[nH]c3ccccc23)S/C1=C/c1ccc(Br)cc1 was read as HePTP inh 103.4*.
Screening COC(=O)c1ccc(-c2ccc(/C=C3\C(=O)NN(c4ccccc4)C3=O)o2)cc1 returned HePTP inh 4.1.
O=C(c1cc2ccccc2o1)N1CCC(c2ccccc2)C1 (stereo not given) was read as HePTP inh 1.3.
`COc1cccc(OCC(O)CN(CCO)Cc2ccccc2)c1` (stereo not given) gave PostGolgi yeast -8.1, E coli WT exp -2.0, PLAP act 1.1, tolC growth inh -6.4, PostGolgi ctrl 6.2 and HePTP inh 0.2.
For CC1=C(C(=O)OCCOC(C)C)C(c2cc3c(cc2Br)OCO3)CC(=O)N1 (stereo not given) the results were PostGolgi yeast 15.9, E coli WT exp -3.0, PLAP act 1.6 and PostGolgi ctrl 32.0*.
Screening O=S(=O)(NC12CC3CC(CC(C3)C1)C2)c1ccc(F)cc1 returned PostGolgi yeast -4.9, E coli WT exp -1.0, PLAP act 0.8 and PostGolgi ctrl 31.1*.
For CC(Sc1ccc(Cl)cc1)C(=O)NCc1ccc2c(c1)OCO2 (stereo not given) the results were PostGolgi yeast -1.1, E coli WT exp 9.0, PLAP act 1 and PostGolgi ctrl 19.6.
C=CCNc1nc2c(c(=O)n(C)c(=O)n2C)n1Cc1ccc(F)cc1 was read as PostGolgi yeast 1.1, E coli WT exp -2.0, PLAP act 1, tolC growth inh 0.9, PostGolgi ctrl 8.2 and HePTP inh -2.3.
CCCC(c1nnnn1Cc1ccc(OC)cc1)N1CCN(c2ccccc2)CC1 (stereo not given) was read as PostGolgi yeast 3.2, E coli WT exp -16.0, PLAP act 1.2, tolC growth inh 17.6, PostGolgi ctrl 30.5* and HePTP inh 7.7.
COc1ccc(OC)c(S(=O)(=O)N2CCC(C(=O)Nc3cccc(C)c3)CC2)c1 was read as PostGolgi yeast 15.2, E coli WT exp -17.0, PLAP act 2.2* and PostGolgi ctrl 2.9.
